An excerpt weighted towards active compounds, which were near 4.2% of everything screened.
KCNQ1 inh – human KCNQ1 channel inhibition; P51787; CHO-K1 KCNQ1, FluxOR thallium flux fluorescence; active compounds read high; AID 2642; B-score at 10 µM; 1.3% of 310,000 active;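 active = compounds whose thallium flux B-score, printed positive for inhibition, exceeds three library SD while starting fluorescence stays within three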;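 also: channel opened by potassium depolarization with thallium stimulus after 20 min compound exposure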
Target sequence (P51787 whole entry, looked up): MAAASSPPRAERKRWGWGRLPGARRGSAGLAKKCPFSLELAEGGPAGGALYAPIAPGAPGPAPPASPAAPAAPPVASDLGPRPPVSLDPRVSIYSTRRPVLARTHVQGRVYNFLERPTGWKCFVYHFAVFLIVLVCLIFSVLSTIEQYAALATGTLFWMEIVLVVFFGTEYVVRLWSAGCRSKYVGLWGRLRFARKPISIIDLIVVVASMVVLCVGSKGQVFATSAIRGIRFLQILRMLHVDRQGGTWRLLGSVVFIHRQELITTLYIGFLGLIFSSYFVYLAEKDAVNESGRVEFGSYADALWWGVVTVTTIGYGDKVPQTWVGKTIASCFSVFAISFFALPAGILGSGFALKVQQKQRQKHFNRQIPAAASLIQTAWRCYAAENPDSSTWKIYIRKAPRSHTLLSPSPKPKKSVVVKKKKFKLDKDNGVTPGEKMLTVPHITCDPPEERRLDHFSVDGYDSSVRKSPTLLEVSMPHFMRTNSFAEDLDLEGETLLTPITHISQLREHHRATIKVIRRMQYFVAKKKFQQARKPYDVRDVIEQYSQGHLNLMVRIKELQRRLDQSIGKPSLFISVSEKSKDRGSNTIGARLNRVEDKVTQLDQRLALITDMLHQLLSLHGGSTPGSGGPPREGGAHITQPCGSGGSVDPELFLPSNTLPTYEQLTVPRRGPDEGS
KCNQ1 pot – potentiators or activators of human KCNQ1 potassium channel. CHO-K1 KCNQ1, thallium flux FluxOR fluorescence; active compounds read high. B-score at 10 µM. 0.35% of 310,000 active. AID 2648;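 active = fluorescence ratio B-score, a plate-corrected score, at least three library SD, with initial intensity B-score within 5 SD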
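Test system: CHO-K1 cells stably expressing KCNQ1 / Medium: assay buffer / Also added: depolarizing K+/Tl+ stimulus, K2SO4 and Tl2SO4 each 12.5 mM in 5x stock / Incubation: 90 min dye loading and 20 min compound exposure, both at room temperature / Signal: thallium influx via FluxOR fluorescence, kinetic imaging / Evaluation: B score of baseline-normalized fluorescence ratio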
Mot1-301 SUMO – inhibitors of SUMOylation pathway: yeast Mot1-301 growth rescue; S. cerevisiae Mot1-301 growth rescue, ATP luminescence, 38.5C; percent above DMSO median, 100 means doubled; growth rescue, % at 18.8 µM; 1% of 320,000 active;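 active = every valid replicate shows activation above 250% relative to neutral control wells; inactive = the rest, any valid replicate at or below 250%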;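 also: OY570 slx delta 5 strain wells were the positive control but not used for scaling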
KCC2 mod – modulates chloride dependent transport by human KCC2 | Q9H2X9 | KCC2 cells, thallium flux FluoZin-2 fluorescence | B-score of Tl+ flux slope (higher = more flux/activation; lower = inhibition) at 10 µM | 2.2% of 190,000 active | AID 1456;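 active = thallium flux slope and its plate-corrected score both differing from the plate sample mean at a set confidence after two filtering rounds, in either direction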;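 also: slope of fluorescence scaled to starting intensity during 10 to 20 s after thallium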
AI-2 QS modul – Vibrio harveyi AI-2 quorum sensing modulation; Vibrio harveyi JMH597 AI-2 luminescence/OD600 ratio, 9 h; active compounds read low; strain lacks LuxN and CqsS sensors; 0 = neutral-control median; activity change, % at 7.5 µM; 0.4% of 300,000 active; in the data active = activity change below about -75%, passing the limit was not always enough;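 also: luminescence divided by OD600 gain over 9 h not by final OD600 alone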
hERG rescue – shields human hERG channel from block by proarrhythmic agents; CHO-hERG, FluxOR thallium flux, dofetilide IC70 present; 0.51% of 310,000 active; activation (rescue from dofetilide block), less the hit threshold, % at 10 µM;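 active = activation above the mean of controls blocked by dofetilide plus 5 SD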;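 also: thallium influx through hERG after potassium depolarization seen as dye fluorescence rise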
An asterisk follows results filed as active.

`N#CCSc1ncccc1-c1nc2ccccc2[nH]1` gave KCNQ1 inh inactive, KCNQ1 pot inactive, Mot1-301 SUMO -5, KCC2 mod -0.41, AI-2 QS modul 17 and hERG rescue -5.
O=C(O)C/C(=C\c1cc(Br)cs1)c1nc2ccccc2o1 was read as KCNQ1 inh inactive, KCNQ1 pot inactive, Mot1-301 SUMO 159, AI-2 QS modul 24 and hERG rescue 6.1*.
`CCOC(=O)c1cc2c(nc1N)CCCC2` gave KCNQ1 inh inactive, KCNQ1 pot inactive, Mot1-301 SUMO 104, KCC2 mod -0.39, AI-2 QS modul 15 and hERG rescue -12.
For COc1ccccc1C(=O)OCc1c(-c2ccccc2)ncc2ccccc12 the results were Mot1-301 SUMO 61.
Screening O=C(c1ccc2c(=O)n(C3CCCC3)c(=S)[nH]c2c1)N1CCc2ccccc21 returned KCNQ1 inh inactive, KCNQ1 pot inactive, Mot1-301 SUMO -8, KCC2 mod 17*, AI-2 QS modul -55 and hERG rescue -10.
O=C(N/N=C/c1cccc(Cl)c1)C(c1ccncc1)N1CCOCC1 (stereo not drawn) was read as KCNQ1 inh inactive, KCNQ1 pot inactive, Mot1-301 SUMO 145, KCC2 mod 1.3, AI-2 QS modul 13 and hERG rescue -1.
Screening CCOC(=O)NC1(C(F)(F)F)C(=O)NC(C)=C1C(=O)OC (stereo not drawn) returned KCNQ1 inh inactive, KCNQ1 pot inactive, Mot1-301 SUMO 1, KCC2 mod 0.24, AI-2 QS modul 10 and hERG rescue 4.9*.
For CC(NC(=O)COC(=O)/C(=C/c1cccs1)c1cccs1)c1ccccc1 (stereo not drawn) the results were KCNQ1 inh inactive, KCNQ1 pot inactive, Mot1-301 SUMO 9, KCC2 mod -0.77, AI-2 QS modul 20 and hERG rescue -9.
For CCOC(=O)C1=C(N)OC2=C(C(=O)CC(C)(C)C2)C1c1ccco1 (stereo not drawn) the results were KCNQ1 inh inactive, KCNQ1 pot inactive, Mot1-301 SUMO 5, KCC2 mod -1.1, AI-2 QS modul 5 and hERG rescue -3.
CCN1CCN(C(=O)CN(C)S(=O)(=O)c2ccc(OC)c(C)c2)CC1 was read as KCNQ1 inh inactive, KCNQ1 pot inactive, Mot1-301 SUMO 20, AI-2 QS modul 30 and hERG rescue -11.
For Cc1c(/C(O)=C2/C(=O)C(=O)N(CCN3CCOCC3)C2c2ccccn2)cnn1-c1ccccc1 (stereo not drawn) the results were KCNQ1 inh inactive, KCNQ1 pot inactive, Mot1-301 SUMO -5, KCC2 mod -0.5, AI-2 QS modul 2 and hERG rescue -7.
Screening COc1ccc(/C=C/C(=O)C2CC2)cc1COc1c(C)cccc1C returned KCNQ1 inh 8*, KCNQ1 pot inactive, Mot1-301 SUMO 13, KCC2 mod 0.035, AI-2 QS modul 6 and hERG rescue -16.
`CCNC(=S)N/N=C/c1c(Cl)cccc1Cl` gave KCNQ1 inh inactive, KCNQ1 pot inactive, Mot1-301 SUMO 65, KCC2 mod 9.3*, AI-2 QS modul 27 and hERG rescue -5.
Screening CCOc1ccccc1OCCCOc1ccc(C)cc1Br returned KCNQ1 inh inactive, KCNQ1 pot inactive, Mot1-301 SUMO -1, KCC2 mod -0.13, AI-2 QS modul 19 and hERG rescue -8.
CC(C)c1ccc(OCC(=O)NNC(=S)NC(=O)c2cccs2)c(Br)c1 was read as KCNQ1 inh inactive, KCNQ1 pot 30*, Mot1-301 SUMO -8, AI-2 QS modul 28 and hERG rescue -12.
`C/C(=N\N(c1ccccc1)c1ccccc1)c1ccco1` gave KCNQ1 inh inactive, KCNQ1 pot inactive, Mot1-301 SUMO 187, KCC2 mod -0.36, AI-2 QS modul 14 and hERG rescue -12.
Screening O=C(NC(=S)Nc1cccc(Cl)c1N1CCCC1)c1ccc(-c2cccc([N+](=O)[O-])c2)o1 returned KCNQ1 inh inactive, KCNQ1 pot inactive, Mot1-301 SUMO -7, KCC2 mod 3*, AI-2 QS modul 22 and hERG rescue -7.
`CCCCCCCCCCC[N+](C)(C)CC/C=C1/c2ccccc2Sc2ccc(Cl)cc21` gave KCNQ1 inh inactive, KCNQ1 pot 9*, Mot1-301 SUMO 29, AI-2 QS modul -145* and hERG rescue -11.
`COc1ccc(NS(=O)(=O)c2ccc3ccccc3c2)c2ncccc12` gave KCNQ1 inh inactive, KCNQ1 pot 11*, Mot1-301 SUMO -9, AI-2 QS modul 23 and hERG rescue 5.7*.
`CC(=O)n1cc([C@H]2C=C(C(=O)Nc3ccccc3)O[C@@H](OCCCCO)C2)c2ccccc21` gave KCNQ1 inh inactive, KCNQ1 pot inactive, Mot1-301 SUMO 4, KCC2 mod -5.1*, AI-2 QS modul 4 and hERG rescue -7.
`Cc1ccccc1NC1=C/C(=N\S(=O)(=O)c2ccc(C(=O)O)cc2)c2ccccc2C1=O` gave KCNQ1 inh inactive, KCNQ1 pot inactive, Mot1-301 SUMO -17, AI-2 QS modul 100 and hERG rescue 6.1*.
Cc1onc(-c2c(Cl)cccc2Cl)c1C(=O)n1nnc2ccccc21 was read as KCNQ1 inh inactive, KCNQ1 pot inactive, Mot1-301 SUMO 5, KCC2 mod 0.062, AI-2 QS modul 14 and hERG rescue 4.8*.
For O=C(Nc1ccccc1C(=O)O)c1ccc2c(c1)C(=O)N(c1cccc([N+](=O)[O-])c1)C2=O the results were KCNQ1 inh inactive, KCNQ1 pot inactive, Mot1-301 SUMO 8, AI-2 QS modul 28 and hERG rescue 7.0*.
For CCOC(=O)/C(C#N)=C/c1c(N2CCN(c3cccc(Cl)c3)CC2)nc2c(C)cccn2c1=O the results were KCNQ1 inh 6*, KCNQ1 pot inactive, AI-2 QS modul 1 and hERG rescue -11.
Screening CNc1ccccc1C(C)(C)c1cc(-c2cccc([N+](=O)[O-])c2)no1 returned KCNQ1 inh inactive, KCNQ1 pot inactive, Mot1-301 SUMO -27, KCC2 mod -1.8, AI-2 QS modul 26 and hERG rescue 1.
For O=c1c2ccccc2ncn1Cc1ccc(Cl)c(Cl)c1 the results were KCNQ1 inh inactive, KCNQ1 pot inactive, Mot1-301 SUMO -30, AI-2 QS modul 14 and hERG rescue -7.
Screening Cc1ccc(S(=O)(=O)N[C@H](C(=O)Oc2ccc3c(C(F)(F)F)cc(=O)oc3c2)c2ccccc2)cc1 returned KCNQ1 inh 9*, KCNQ1 pot inactive, Mot1-301 SUMO -7, AI-2 QS modul 13 and hERG rescue -6.
Screening COc1cccc(CC(=O)Nc2ccc3c(c2)CCC3)c1 returned KCNQ1 inh inactive, KCNQ1 pot inactive, Mot1-301 SUMO 127, AI-2 QS modul 11 and hERG rescue -6.

Screening results from PubChem BioAssay.
